Measured values: ChEMBL document CHEMBL4229446, “Development of Novel Monoamine Oxidase-B (MAO-B) Inhibitors with Reduced Blood-Brain Barrier Permeability for the Potential Management of Noncentral Nervous System (CNS) Diseases” (J Med Chem, 2018)

Legend:
[1] = Cmax in C57BL/6 mouse plasma at 24.5 mg/kg, iv administered as single dose measured 24 hrs by UPLC-MS/MS analysis; type: ADME, organism-based; parameters: dose 24.5 mg/kg, route intravenous
Summary of the method: (§1)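 21 animals dosed at 0 min, 3 sacrificed at each of 0, 5, 15, 30 min, 1, 4 and 24 h. Plasma was extracted by protein precipitation with phospholipid removal. Brain was weighed, bead-homogenised in 50 mM ammonium formate and extracted in acidified organic solvent. Quantified by UPLC-MS/MS (MRM). Brain ng/g taken as ng/mL. Parameters came from noncompartmental analysis. Kp = AUClast brain/plasma.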

[2] = Cmax in C57BL/6 mouse plasma at 24.5 mg/kg, sc administered as single dose measured 24 hrs by UPLC-MS/MS analysis; type: ADME, organism-based; parameters: dose 24.5 mg/kg, route subcutaneous
Summary of the method: (§2)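 15 animals dosed, 3 sacrificed at each of 1, 2, 4, 6 and 24 h. Plasma and brain homogenate were extracted and quantified by UPLC-MS/MS. Parameters came from noncompartmental analysis. Values above or below the limit of quantification, or undetected, were omitted. Kp = AUClast brain/plasma.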

[3] = Cmax in C57BL/6 mouse brain at 24.5 mg/kg, iv administered as single dose measured 24 hrs by UPLC-MS/MS analysis; type: ADME, organism-based; parameters: dose 24.5 mg/kg, route intravenous; summary of the method: as §1
[4] = AUClast in C57BL/6 mouse brain at 24.5 mg/kg, sc administered as single dose measured 24 hrs by UPLC-MS/MS analysis; type: ADME, organism-based; parameters: dose 24.5 mg/kg, time 0 - last, route subcutaneous; summary of the method: as §2
[5] = Ratio of AUClast in brain to plasma in C57BL/6 mouse at 24.5 mg/kg, iv administered as single dose measured 24 hrs by UPLC-MS/MS analysis; type: ADME, organism-based; summary of the method: as §1
[6] = AUClast in C57BL/6 mouse brain at 23.4 mg/kg, iv administered as single dose measured 24 hrs by UPLC-MS/MS analysis; type: ADME, organism-based; parameters: dose 23.4 mg/kg, route intravenous, time 0 - last
Summary of the method: (§3)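 21 animals dosed at 0 min, 3 killed per time point (0, 5, 15, 30 min, 1, 4, 24 h). Plasma extracted by protein precipitation/phospholipid removal. Brain homogenized in 50 mM ammonium formate, then extracted in acidified organic solvent. Both quantified by UPLC-MS/MS (MRM), brain ng/g taken as ng/mL. Noncompartmental analysis. Kp = AUClast brain/plasma.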

[7] = Apparent half-life of the terminal disposition phase in C57BL/6 mouse plasma at 23.4 mg/kg, iv administered as single dose measured 24 hrs by UPLC-MS/MS analysis; type: ADME, organism-based; settings: read-out: t1/2 lambda z (converted); summary of the method: as §3
[8] = Apparent half-life of the terminal disposition phase in C57BL/6 mouse brain at 23.4 mg/kg, sc administered as single dose measured 24 hrs by UPLC-MS/MS analysis; type: ADME, organism-based; settings: read-out: t1/2 lambda z (converted)
Summary of the method: (§4)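 15 animals dosed, 3 killed at each of 1, 2, 4, 6 and 24 h. Plasma and brain homogenate (ammonium formate, acidified organic extraction) assayed by UPLC-MS/MS, brain ng/g taken as ng/mL. Noncompartmental parameters exclude values above/below quantification limit or undetected. Kp = AUClast brain/plasma.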

[9] = Tmax in C57BL/6 mouse brain at 23.4 mg/kg, iv administered as single dose measured 24 hrs by UPLC-MS/MS analysis; type: ADME, organism-based; summary of the method: as §3
[10] = Tmax in C57BL/6 mouse plasma at 23.4 mg/kg, iv administered as single dose measured 24 hrs by UPLC-MS/MS analysis; type: ADME, organism-based; summary of the method: as §3
[11] = Tmax in C57BL/6 mouse brain at 23.4 mg/kg, sc administered as single dose measured 24 hrs by UPLC-MS/MS analysis; type: ADME, organism-based; summary of the method: as §4
[12] = AUClast in C57BL/6 mouse brain at 23.4 mg/kg, po administered as single dose measured 24 hrs by UPLC-MS/MS analysis; type: ADME, organism-based; parameters: dose 23.4 mg/kg, route oral, time 0 - last; summary of the method: as §4
[13] = Tmax in C57BL/6 mouse brain at 23.4 mg/kg, po administered as single dose measured 24 hrs by UPLC-MS/MS analysis; type: ADME, organism-based; summary of the method: as §4
[14] = AUClast in C57BL/6 mouse plasma at 23.4 mg/kg, sc administered as single dose measured 24 hrs by UPLC-MS/MS analysis; type: ADME, organism-based; parameters: dose 23.4 mg/kg, time 0 - last, route subcutaneous; summary of the method: as §4
[15] = Cmax in C57BL/6 mouse plasma at 23.4 mg/kg, sc administered as single dose measured 24 hrs by UPLC-MS/MS analysis; type: ADME, organism-based; parameters: dose 23.4 mg/kg, route subcutaneous; summary of the method: as §4
[16] = Apparent half-life of the terminal disposition phase in C57BL/6 mouse brain at 23.4 mg/kg, iv administered as single dose measured 24 hrs by UPLC-MS/MS analysis; type: ADME, organism-based; settings: read-out: t1/2 lambda z (converted); summary of the method: as §3
[17] = Cmax in C57BL/6 mouse brain at 23.4 mg/kg, iv administered as single dose measured 24 hrs by UPLC-MS/MS analysis; type: ADME, organism-based; parameters: dose 23.4 mg/kg, route intravenous; summary of the method: as §3
[18] = AUClast in C57BL/6 mouse plasma at 23.4 mg/kg, iv administered as single dose measured 24 hrs by UPLC-MS/MS analysis; type: ADME, organism-based; parameters: dose 23.4 mg/kg, time 0 - last, route intravenous; summary of the method: as §3
[19] = AUClast in C57BL/6 mouse brain at 23.4 mg/kg, sc administered as single dose measured 24 hrs by UPLC-MS/MS analysis; type: ADME, organism-based; parameters: dose 23.4 mg/kg, time 0 - last, route subcutaneous; summary of the method: as §4
[20] = Tmax in C57BL/6 mouse plasma at 23.4 mg/kg, sc administered as single dose measured 24 hrs by UPLC-MS/MS analysis; type: ADME, organism-based; summary of the method: as §4
[21] = Ratio of AUClast in brain to plasma in C57BL/6 mouse at 23.4 mg/kg, po administered as single dose measured 24 hrs by UPLC-MS/MS analysis; type: ADME, organism-based; summary of the method: as §4
[22] = Cmax in C57BL/6 mouse plasma at 23.4 mg/kg, po administered as single dose measured 24 hrs by UPLC-MS/MS analysis; type: ADME, organism-based; parameters: dose 23.4 mg/kg, route oral; summary of the method: as §4
[23] = target: T1, Amine oxidase [flavin-containing] B (Homo sapiens, UniProt P27338); experiment: Inhibition of human recombinant MAO-B expressed in baculovirus infected BTI-TN-5B1-4 insect cells using benzylamine as substrate preincubated for 1 hr followed by substrate addition and measured after 30 mins by resazurin dye-based fluorescence assay; type: cell-based
T1 sequence (P27338 whole entry): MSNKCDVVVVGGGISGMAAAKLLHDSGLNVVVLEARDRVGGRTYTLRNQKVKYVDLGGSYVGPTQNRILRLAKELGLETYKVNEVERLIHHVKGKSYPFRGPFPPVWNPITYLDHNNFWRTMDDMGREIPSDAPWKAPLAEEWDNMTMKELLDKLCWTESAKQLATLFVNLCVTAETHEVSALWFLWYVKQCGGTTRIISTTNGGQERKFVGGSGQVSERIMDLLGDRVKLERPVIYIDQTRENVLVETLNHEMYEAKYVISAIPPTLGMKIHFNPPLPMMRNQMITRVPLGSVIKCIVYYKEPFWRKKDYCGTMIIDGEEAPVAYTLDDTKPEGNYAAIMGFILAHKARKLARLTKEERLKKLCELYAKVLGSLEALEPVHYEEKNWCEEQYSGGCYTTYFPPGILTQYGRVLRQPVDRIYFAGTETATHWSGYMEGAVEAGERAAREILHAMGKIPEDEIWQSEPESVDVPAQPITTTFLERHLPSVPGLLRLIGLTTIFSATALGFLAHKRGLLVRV

[24] = Ratio of AUClast in brain to plasma in C57BL/6 mouse at 23.4 mg/kg, iv administered as single dose measured 24 hrs by UPLC-MS/MS analysis; type: ADME, organism-based; summary of the method: as §3

In the case of `C[C@H](Cc1ccc(OCc2ccc(Br)c(Cl)c2)cc1)N(C)CC(=O)O`, the Cmax [1] is reported as 16700 ng/mL, the Cmax [2] is reported as 7110 ng/mL and the Cmax [3] is reported as 653 ng/mL. For the same molecule, the AUC(0-t) at 24 h [4] was 12900 ng·h/mL and the Kp at 24 h [5] was 0.11.

With `CN(CC(=O)O)[C@H](CC#N)Cc1ccc(OCc2ccc(Cl)c(Cl)c2)cc1` the AUC(0-t) at 24 h [6] was 183 ng·h/mL, the half-life [7] was 44.4 min and the half-life [8] was 64.2 min. It also gave a Tmax [9] of 5 min, a Tmax [10] of 5 min and a Tmax [11] of 60 min. For the same molecule, the AUC(0-t) at 24 h [12] was 116 ng·h/mL, the Tmax [13] was 60 min and the AUC(0-t) at 24 h [14] was 35100 ng·h/mL. For the same molecule, the Cmax [15] was 13300 ng/mL, the half-life [16] was 39 min and the Cmax [17] was 305 ng/mL. It also gave an AUC(0-t) at 24 h [18] of 39100 ng·h/mL, an AUC(0-t) at 24 h [19] of 176 ng·h/mL and a Tmax [20] of 60 min. It also gave a Kp at 24 h [21] of 0.002, a Cmax [22] of 16800 ng/mL and an IC50 [23] of 206 nM. It also gave a Kp at 24 h [24] of 0.004.
